According to ChEMBL document CHEMBL1151957, “Design and synthesis of novel C14-hydroxyl substituted triptolide derivatives as potential selective antitumor agents” (J Med Chem, 2009):

Tests used:
[1] = test system: PC-3; experiment: Cytotoxicity against human PC3 cells by SRB assay; type: functional, cell-based
In short: (§1)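 Cells grown in RPMI 1640 with 10% heat-inactivated FBS, 2 mmol/L glutamine, 10 mmol/L HEPES pH 7.4, 5% CO2, 37 °C; MCF-7/ADR also given 1 mmol/L pyruvate and 0.01 mg/mL insulin. Treated in triplicate with graded concentrations for 72 h at 37 °C, read by SRB. IC50 (50% growth inhibition vs control) by logit method; three independent experiments.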

[2] = test system: SK-OV-3; experiment: Cytotoxicity against human SKOV3 cells by SRB assay; type: functional, cell-based; in short: as §1
[3] = test system: MDA-MB-468; experiment: Cytotoxicity against human MDA-MB-468 cells by SRB assay; type: functional, cell-based; in short: as §1
[4] = test system: MOLT-4; experiment: Cytotoxicity against human MOLT4 cells after 72 hrs by MTT assay; type: functional, cell-based; settings: MOLT-4, 72 h
In short: (§2)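 Cells grown at 37 °C in 5% CO2 in RPMI 1640 with 10% heat-inactivated FBS, glutamine, antibiotics and HEPES; MCF-7 medium also had sodium pyruvate and insulin. Cells in 96-well plates were treated in triplicate with graded concentrations for 72 h at 37 °C. Read-out was MTT for leukemia lines and SRB for solid-tumor lines. IC50 was set relative to control by the logit method, as mean ± SD of three independent experiments.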

[5] = test system: PC-3; experiment: Cytotoxicity against human PC3 cells after 72 hrs by […]; type: functional, cell-based; settings: PC-3, 72 h; in short: as §2
[6] = test system: MCF7; experiment: Cytotoxicity against human MCF7 cells after 72 hrs […]; type: functional, cell-based; settings: MCF7, 72 h; in short: as §2
[7] = test system: SK-OV-3; experiment: Cytotoxicity against human SKOV3 cells after 72 hrs by […]; type: functional, cell-based; settings: SK-OV-3, 72 h; in short: as §2
[8] = Cytotoxicity against human Rh30 cells after 72 hrs by […]; type: functional, cell-based; settings: SJRH30, 72 h; in short: as §2
[9] = test system: DU-145; experiment: Cytotoxicity against human DU145 cells after 72 hrs by […]; type: functional, cell-based; settings: DU-145, 72 h; in short: as §2
[10] = test system: HCT-116; experiment: Cytotoxicity against human HCT116 cells after 72 hrs […]; type: functional, cell-based; settings: HCT-116, 72 h; in short: as §2
[11] = test system: SGC-7901; experiment: Cytotoxicity against human SGC7901 cells after 72 hrs by SRB assay; settings: SGC-7901, 72 h
[12] = Cytotoxicity against human 786-O cells after 72 hrs […]; type: functional, cell-based; settings: 786-0, 72 h; in short: as §2
[13] = test system: U-251; experiment: Cytotoxicity against human U251 cells after 72 hrs […]; type: functional, cell-based; settings: U-251, 72 h; in short: as §2
[14] = Cytotoxicity against human HO8910 cells after 72 hrs by […]; type: functional, cell-based; settings: HO-8910, 72 h; in short: as §2
[15] = test system: A549; experiment: Cytotoxicity against human A549 cells after 72 hrs by SRB assay; settings: A549, 72 h
[16] = test system: Bel-7402; experiment: Cytotoxicity against human Bel7402 cells after 72 hrs by […]; type: functional, cell-based; settings: Bel-7402, 72 h; in short: as §2
[17] = Cytotoxicity against human SW1116 cells after 72 hrs by […]; type: functional, cell-based; settings: SW 1116, 72 h; in short: as §2
[18] = test system: SMMC-7721; experiment: Cytotoxicity against human SMMC7721 cells after 72 hrs […]; type: functional, cell-based; settings: SMMC-7721, 72 h; in short: as §2
[19] = test system: HCT-15; experiment: Cytotoxicity against human HCT15 cells after 72 hrs […]; type: functional, cell-based; settings: HCT-15, 72 h; in short: as §2
[20] = test system: MDA-MB-231; experiment: Cytotoxicity against human MDA-MB-231 cells after 72 hrs […]; type: functional, cell-based; settings: MDA-MB-231, 72 h; in short: as §2
[21] = test system: K562; experiment: Cytotoxicity against human K562 cells after 72 hrs by MTT assay; type: functional, cell-based; settings: K562, 72 h; in short: as §2
[22] = test system: MKN-28; experiment: Cytotoxicity against human MKN28 cells after 72 hrs […]; type: functional, cell-based; settings: MKN-28, 72 h; in short: as §2
[23] = test system: KB; experiment: Cytotoxicity against human KB cells after 72 hrs […]; type: functional, cell-based; in short: as §2
[24] = test system: HeLa; experiment: Cytotoxicity against human HeLa cells after 72 hrs […]; type: functional, cell-based; in short: as §2

Q: Which results are given for CC(C)[C@]12O[C@H]1[C@@H]1O[C@]13[C@]1(O[C@H]1C[C@H]1C4=C(CC[C@@]13C)C(=O)OC4)[C@H]2O [EPITRIPTOIIDE]?
A: IC50 [1]: 1600 nM; IC50 [2]: 790 nM; IC50 [3]: 1320 nM

Q: Which IC50 [1] does the source give for CC(C)[C@]12O[C@H]1[C@@H]1O[C@]13[C@]1(O[C@H]1C[C@H]1C4=C(CC[C@@]13C)C(=O)OC4)[C@]2(O)CO here?
A: Its IC50 is > 100000 nM.

Q: What about the IC50 [2] of the same compound?
A: Its IC50 is > 100000 nM.

Q: And the IC50 [3]?
A: Its IC50 is > 100000 nM.

Q: Which IC50 [1] does the source give for CC(C)[C@]1(O)[C@H](Cl)[C@@H]2O[C@]23[C@]2(O[C@H]2C[C@H]2C4=C(CC[C@@]23C)C(=O)OC4)[C@]12CO2 here?
A: The IC50 was 470 nM.

Q: And the IC50 [2]?
A: Its IC50 is 140 nM.

Q: What about the IC50 [3] of the same compound?
A: The IC50 was 210 nM.

Q: Which IC50 [1] does the source give for CC(C)[C@]12O[C@H]1[C@@H]1O[C@@]13[C@@]1(C)CCC4=C(COC4=O)[C@]1(O)C[C@@H]1O[C@@]13[C@]21CO1 here?
A: The IC50 was 7340 nM.

Q: What about the IC50 [2] of the same compound?
A: Its IC50 is 1860 nM.

Q: What about the IC50 [3] of the same compound?
A: The IC50 was 2370 nM.

Q: What does the source list for CC(C)[C@]12O[C@H]1[C@@H]1O[C@]13[C@]1(O[C@H]1C[C@H]1C4=C(CC[C@@]13C)C(=O)OC4)[C@@H]2O [TRIPTOLIDE]?
A: IC50 [4]: 17 nM; IC50 [5]: 43 nM; IC50 [6]: 19 nM; IC50 [7]: 10 nM; IC50 [8]: 14 nM; IC50 [1]: 20 nM; IC50 [9]: 24 nM; IC50 [10]: 10 nM; IC50 [11]: 15 nM; IC50 [12]: 22 nM; IC50 [13]: 49 nM; IC50 [14]: 28 nM; IC50 [15]: 59 nM; IC50 [16]: 20 nM; IC50 [17]: 52 nM; IC50 [2]: 9 nM; IC50 [18]: 18 nM; IC50 [19]: 29 nM; IC50 [20]: 24 nM; IC50 [21]: 50 nM; IC50 [3]: 10 nM; IC50 [22]: 200 nM; IC50 [23]: 43 nM; IC50 [24]: 47 nM
